Active and inactive are the calls of the source. The calls are words filed in the database; no cut-off is given here.
Columns and labels:
K562 [1] = test: Covalent protein binding in human K562 cells by rhodamine azide based fluorescence analysis; format: functional, cell-based; settings: dose 10-100 µM
Outline: (§1)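 K562 cancer cell lysates incubated with clickable probes across a dose range (down to 10 μM), then click-labelled with rhodamine azide to visualise proteome labelling; competition run with remodelin added.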

K562 [2] = test: Covalent protein binding in human K562 cells at 10 to 100 uM in presence of remodelin by rhodamine azide based fluorescence analysis; format: functional, cell-based; settings: dose 10-100 µM; outline: as §1
[3] = Stability of the compound in DMSO-d6 solution assessed as discoloration to dark brown colour in presence of light; format: physicochemical
Outline: (§2)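 Remodelin solutions followed over time: in aqueous buffer kept from light for 7 days; in DMSO monitored for darkening colour and new aromatic NMR resonances.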

[4] = molecular target: T1, RNA cytidine acetyltransferase (Homo sapiens) (UniProt Q9H0A0); test: Stabilization of full length recombinant NAT10 (unknown origin) by DSLS based analysis
T1 sequence (whole entry): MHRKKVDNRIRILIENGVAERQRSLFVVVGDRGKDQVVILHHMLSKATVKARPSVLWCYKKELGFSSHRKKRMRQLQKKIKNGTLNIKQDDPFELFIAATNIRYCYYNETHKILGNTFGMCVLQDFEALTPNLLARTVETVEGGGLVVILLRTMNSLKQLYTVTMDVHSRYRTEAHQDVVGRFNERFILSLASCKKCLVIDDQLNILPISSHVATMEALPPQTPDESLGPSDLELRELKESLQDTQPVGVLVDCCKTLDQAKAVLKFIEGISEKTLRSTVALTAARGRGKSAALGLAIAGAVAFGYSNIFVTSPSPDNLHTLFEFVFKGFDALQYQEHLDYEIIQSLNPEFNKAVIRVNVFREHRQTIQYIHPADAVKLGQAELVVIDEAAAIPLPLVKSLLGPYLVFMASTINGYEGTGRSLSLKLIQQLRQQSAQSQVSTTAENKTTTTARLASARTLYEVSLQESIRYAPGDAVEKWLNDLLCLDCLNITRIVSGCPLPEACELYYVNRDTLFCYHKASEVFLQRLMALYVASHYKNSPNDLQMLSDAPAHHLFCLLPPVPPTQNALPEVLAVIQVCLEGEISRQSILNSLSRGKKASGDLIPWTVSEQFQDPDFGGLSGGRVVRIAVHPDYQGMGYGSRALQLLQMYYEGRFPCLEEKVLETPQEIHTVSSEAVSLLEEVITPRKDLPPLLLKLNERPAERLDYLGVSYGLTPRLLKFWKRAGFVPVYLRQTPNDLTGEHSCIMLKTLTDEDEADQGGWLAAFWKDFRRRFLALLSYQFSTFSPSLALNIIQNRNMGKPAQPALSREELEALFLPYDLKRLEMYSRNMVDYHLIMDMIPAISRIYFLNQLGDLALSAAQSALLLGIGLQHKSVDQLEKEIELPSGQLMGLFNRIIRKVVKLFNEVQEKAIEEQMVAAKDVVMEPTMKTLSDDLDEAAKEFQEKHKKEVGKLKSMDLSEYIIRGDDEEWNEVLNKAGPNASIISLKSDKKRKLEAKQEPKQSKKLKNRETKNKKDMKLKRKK
Outline: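 Full-length recombinant NAT10 thermal stability measured by differential static light scattering with ATP, acetyl-CoA or remodelin added.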

[5] = Stability of the light-protected compound in aqueous buffer measured for 7 days; format: physicochemical; settings: 168 h, time 7 day; outline: as §2
[6] = Redox activity of the compound assessed as H2O2 producion at 250 uM by horseradish peroxidase-phenol red counter screen based assay; format: physicochemical
Tubulin (Homo sapiens) = Tubulin (Homo sapiens) (UniProt P68371+Q9H4B7+P0DPH7+P68366+Q13509+Q71U36+P04350+Q3ZCM7+P07437+P68363+Q9BQE3+Q6PEY2+Q13885+Q9BVA1+Q9BUF5); test: Induction of tubulin acetylation in human HEK293T cells at 10 to 50 uM measured after 48 hrs by western blot analysis; format: cell-based; settings: dose 10-50 µM
[7] = Aggregation property of the compound assessed as detergent sensitive inhibition of beta-lactamase AmpC at 33 to 100 uM; format: physicochemical; settings: dose 33-100 µM
[8] = molecular target: T1, RNA cytidine acetyltransferase (Homo sapiens); test: Inhibition of NAT10-catalyzed RNA cytidine acetylation in human HeLa cells assessed as decrease in ac4C at helix 34 of 18S rRNA at 50 uM after 4 days by UV-HPLC analysis; format: cell-based; settings: time 4.0 day
Outline: (§3)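 Helix 34 and helix 45 ac4C of 18S rRNA analysed […] by UV-HPLC after cells were treated with remodelin at 50 μM for 4 d; NAT10 KD cells served as comparator.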

[9] = Stability of the compound in DMSO-d6 solution assessed as drug degradation measured after 24 hrs by NMR analysis; format: physicochemical
[10] = molecular target: T1, RNA cytidine acetyltransferase (Homo sapiens); test: Inhibition of NAT10-catalyzed RNA cytidine acetylation in human HeLa cells assessed as decrease in ac4C level at 50 uM after 48 hrs by Northern blot assay; format: cell-based
Outline: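 Following 48 h remodelin treatment, RNA probed by dot blot or Northern blot with an anti-ac4C antibody.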

[11] = molecular target: T1, RNA cytidine acetyltransferase (Homo sapiens); test: Binding affinity to recombinant NAT10 acetyltransferase domain (494 to 753 residues) (unknown origin) by isothermal titration calorimetry
Outline: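 Recombinant NAT10 acetyltransferase domain (residues 494–753) titrated with acetyl-CoA or remodelin by isothermal titration calorimetry.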

[12] = molecular target: T1, RNA cytidine acetyltransferase (Homo sapiens); test: Inhibition of NAT10-catalyzed RNA cytidine acetylation in human HeLa cells assessed as decrease in ac4C level at 10 to 50 uM after 48 hrs by LC-MS assay; format: cell-based; settings: dose 10-50 µM
Outline: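 Wild-type cells treated with remodelin for 48 h; RNA ac4C levels quantified by LC-MS, with CRISPR-Cas9 NAT10 disruption as comparator.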

[13] = Aggregation property of peptides assessed as colloidal aggregate formation at 25 uM by dynamic light scattering analysis; format: physicochemical
[14] = Thiol reactivity with CoA at 1 to 50 uM measured after 30 mins by DACM thiol consumption assay; format: ADME; settings: 0.5 h, dose 1-50 µM
[15] = molecular target: T1, RNA cytidine acetyltransferase (Homo sapiens); test: Inhibition of NAT10-catalyzed RNA cytidine acetylation in human HeLa cells assessed as decrease in ac4C at helix 45 of 18S rRNA at 50 uM after 48 hrs by nucleotide resolution sequencing analysis; format: cell-based
Outline: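 Helix 45 of 18S rRNA (C1842) read by nucleotide-resolution ac4C sequencing after 50 μM remodelin for 48 h; C→T change at the site scored as ac4C present, no mutation as loss; NAT10 KD as comparator.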

[16] = Thiol-reactivity using La antigen containing reactive cysteine C232 and C245 in presence of DTT by ALARM NMR analysis; format: ADME
[17] = molecular target: T1, RNA cytidine acetyltransferase (Homo sapiens); test: Inhibition of NAT10-catalyzed RNA cytidine acetylation in human HeLa cells assessed as decrease in ac4C level at 10 to 50 uM after 24 to 48 hrs by dot blot assay; format: cell-based; settings: dose 10-50 µM, time 24-48 hrs
[18] = Redox activity of the compound assessed as H2O2 production at 250 uM in presence of DTT by horseradish peroxidase-phenol red counter screen based assay; format: physicochemical
[19] = molecular target: T1, RNA cytidine acetyltransferase (Homo sapiens); test: Inhibition of NAT10-catalyzed RNA cytidine acetylation in human HeLa cells assessed as decrease in ac4C at helix 45 of 18S rRNA at 50 uM after 4 days by UV-HPLC analysis; format: cell-based; settings: time 4.0 day; outline: as §3

SMILES: C#CCN(N=C1CCCC1)c1nc(-c2ccc(Cl)cc2)cs1
- Activity (K562 [1]): Dose-dependent effect

SMILES: C#CCNC(=O)c1ccc(-c2csc(NN=C3CCCC3)n2)cc1
- Activity (K562 [1]): Dose-dependent effect
- Activity (K562 [2]): inactive
- Stabilty [3]: Unstable

SMILES: Nc1ncnc2c1ncn2[C@@H]1O[C@H](COP(=O)(O)OP(=O)(O)OP(=O)(O)O)[C@@H](O)[C@H]1O
- Activity [4]: Active

SMILES: N#Cc1ccc(-c2csc(NN=C3CCCC3)n2)cc1
- Stabilty [5]: Stable
- Activity [6]: Not Active
- Activity (Tubulin (Homo sapiens)): inactive
- Activity [7]: Not Active
- inhibition [8]: inactive
- Stabilty [9]: Unstable
- inhibition [10]: inactive
- Activity [11]: inactive
- inhibition [12]: inactive
- Activity [13]: Active
- Activity [14]: Not Active
- inhibition [15]: inactive
- Activity [16]: Active
- Stabilty [3]: Unstable
- inhibition [17]: inactive
- Activity [18]: Not Active
- Activity [4]: inactive
- inhibition [19]: inactive

SMILES: CC(=O)SCCNC(=O)CCNC(=O)[C@H](O)C(C)(C)COP(=O)(O)OP(=O)(O)OC[C@H]1O[C@@H](n2cnc3c(N)ncnc32)[C@H](O)[C@@H]1OP(=O)(O)O
- Activity [11]: Active
- Activity [4]: Active

Reference: ChEMBL document CHEMBL4732272, “Remodelin Is a Cryptic Assay Interference Chemotype That Does Not Inhibit NAT10-Dependent Cytidine Acetylation” (ACS Med Chem Lett, 2021)
